In ChEMBL document CHEMBL1147412, “Synthesis and biological activity of new quinoxaline antibiotics of echinomycin analogues” (Bioorg Med Chem Lett, 2004):
In brackets after ≈: the same amount, converted by molar mass.

Assays:
B16 = test: Inhibitory activity against growth of B16 mouse melanoma cell line was determined by MTT assay; type: functional, cell-based
Method in brief: (§1)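 Exponentially growing cells seeded at 2 × 10^4 ~ 5 × 10^4 cells/well in RPMI-1640, drug-treated, then incubated 72 h. MTT (5 mg/mL stock) added, 4 h at 37 °C. Formazan dissolved in DMSO at rt, absorbance read at 540 nm. IC50 from plot of log drug concentration versus growth rate of treated cells.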

BeWo = test: Inhibitory activity against growth of BeWO placental tumor cell line was determined by MTT assay; type: functional, cell-based; settings: Homo sapiens; method in brief: as §1
HT-29 [1] = test: Inhibitory activity against growth of HT-29 colon tumor cell line was determined by MTT assay; type: functional, cell-based; settings: Homo sapiens; method in brief: as §1
HT-29 [2] = test: Percentage of apoptotic HT-29 cells after 24 H treatment with 10 ug/mL concentration of compound; type: functional, Homo sapiens
Method in brief: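 HT-29 cells exposed to compound at 10 μg/mL for 24 h. Apoptotic cell percentage measured by flow cytometry (FACScan). Mean ± SEM of at least three separate experiments.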

PANC-1 = test: Inhibitory activity against growth of PANC-1 tumor cell line was determined by MTT assay; type: functional, cell-based; settings: Homo sapiens; method in brief: as §1

IC50 (B16)	IC50 (HT-29 [1])	IC50 (PANC-1)	SMILES	IC50 (BeWo)	Apoptotic cells (HT-29 [2])
1.4 µg/mL (≈ 1.27 µM)	5 µg/mL (≈ 4.54 µM)	4 µg/mL (≈ 3.63 µM)	CC(C)[C@H]1C(=O)OC[C@@H](NC(=O)c2cnc3ccccc3n2)C(=O)N[C@@H](C)C(=O)N(C)[C@H]2CSCSC[C@@H](C(=O)N1C)N(C)C(=O)[C@H](C)NC(=O)[C@H](NC(=O)c1cnc3ccccc3n1)COC(=O)[C@H](C(C)C)N(C)C2=O	2.7 µg/mL (≈ 2.45 µM)	28.9%
> 20 µg/mL	> 20 µg/mL	> 20 µg/mL	CC(C)[C@H]1C(=O)OC[C@@H](NC(=O)c2cnc3ccccc3n2)C(=O)N[C@@H](C)C(=O)N(C)[C@H]2CSC[S+]([O-])C[C@@H](C(=O)N1C)N(C)C(=O)[C@H](C)NC(=O)[C@H](NC(=O)c1cnc3ccccc3n1)COC(=O)[C@H](C(C)C)N(C)C2=O (stereo not given in full)	> 20 µg/mL	–
> 20 µg/mL	> 20 µg/mL	> 20 µg/mL	CC(C)[C@H]1C(=O)OC[C@@H](NC(=O)c2cnc3ccccc3n2)C(=O)N[C@@H](C)C(=O)N(C)[C@H]2CS(=O)(=O)CS(=O)(=O)C[C@@H](C(=O)N1C)N(C)C(=O)[C@H](C)NC(=O)[C@H](NC(=O)c1cnc3ccccc3n1)COC(=O)[C@H](C(C)C)N(C)C2=O	> 20 µg/mL	–
> 20 µg/mL	> 20 µg/mL	> 20 µg/mL	CC(C)[C@@H]1NC(=O)[C@@H]2CS(=O)(=O)CS(=O)(=O)C[C@H](NC(=O)[C@H](C)NC(=O)[C@H](NC(=O)c3cnc4ccccc4n3)COC1=O)C(=O)N[C@@H](C(C)C)C(=O)OC[C@@H](NC(=O)c1cnc3ccccc3n1)C(=O)N[C@@H](C)C(=O)N2	> 20 µg/mL	–
0.4 µg/mL (≈ 0.363 µM)	2.2 µg/mL (≈ 2 µM)	1.8 µg/mL (≈ 1.63 µM)	CS[C@H]1SC[C@H]2C(=O)N(C)[C@@H](C(C)C)C(=O)OC[C@@H](NC(=O)c3cnc4ccccc4n3)C(=O)N[C@@H](C)C(=O)N(C)[C@@H]1C(=O)N(C)[C@@H](C(C)C)C(=O)OC[C@@H](NC(=O)c1cnc3ccccc3n1)C(=O)N[C@@H](C)C(=O)N2C [ECHINOMYCIN]	1 µg/mL (≈ 0.908 µM)	47.5%
> 20 µg/mL	> 20 µg/mL	> 20 µg/mL	CC(C)[C@H]1C(=O)OC[C@@H](NC(=O)c2cnc3ccccc3n2)C(=O)N[C@@H](C)C(=O)N(C)[C@H]2C[S+]([O-])C[S+]([O-])C[C@@H](C(=O)N1C)N(C)C(=O)[C@H](C)NC(=O)[C@H](NC(=O)c1cnc3ccccc3n1)COC(=O)[C@H](C(C)C)N(C)C2=O (stereo not given in full)	> 20 µg/mL	–
> 20 µg/mL	> 20 µg/mL	> 20 µg/mL	CC(C)[C@@H]1NC(=O)[C@@H]2CSCSC[C@H](NC(=O)[C@H](C)NC(=O)[C@H](NC(=O)c3cnc4ccccc4n3)COC1=O)C(=O)N[C@@H](C(C)C)C(=O)OC[C@@H](NC(=O)c1cnc3ccccc3n1)C(=O)N[C@@H](C)C(=O)N2	> 20 µg/mL	–
